The list is not random: actives were taken first. Their share in the collection is about 2.1%.
PP5 inh: blocks human protein phosphatase 5 activity. P53041. purified PP5c, OMFP substrate fluorescence. inhibition, % at 6.7 µM. 0.18% of 320,000 active. AID 1987;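 active = inhibition above the campaign's mean inhibition across all tested compounds plus 3 SD, cut at about 9.5% in these data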;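 also: 0% = DMSO only and 100% = 100 µM cantharidin control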
TDP2 absorb: blocks human TDP2 phosphodiesterase activity; O95551; recombinant TDP2, T5PNP hydrolysis, p-nitrophenol absorbance 415 nm; inhibition, % at 12.8 µM; 0.34% of 370,000 active; AID 720702;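 active = inhibition above the mean of all tested compounds plus 3 SD, set per campaign, cut at about 25% in these data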;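 also: 0% = DMSO with enzyme and 100% = buffer with substrate but no TDP2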
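Test system: human TDP2 enzyme; Input: 120 nM TDP2 per well; Buffer or medium: Mg2+-containing Tris-HCl buffer, pH 7.5; Reagent: 5 mM T5PNP; Dosing: 12.8 µM single point, 1% DMSO; Incubation: reaction 2 h, 37 °C; Detection: p-Nitrophenol epi absorbance; Read-out: % inhibition relative to enzyme-containing and enzyme-free wells; Replicates: single well per compound.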
PP1 inh: PP1-alpha (human) inhibition in PP5 counter-screen | inhibition, % at 6.7 µM | 0.9% of 320,000 active | purified PP1alpha, OMFP fluorescence;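 active = inhibition above the mean inhibition of all tested compounds plus 3 SD, computed separately for each screening campaign, cut at about 15% in these data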
Target sequence (P62136 whole entry, looked up): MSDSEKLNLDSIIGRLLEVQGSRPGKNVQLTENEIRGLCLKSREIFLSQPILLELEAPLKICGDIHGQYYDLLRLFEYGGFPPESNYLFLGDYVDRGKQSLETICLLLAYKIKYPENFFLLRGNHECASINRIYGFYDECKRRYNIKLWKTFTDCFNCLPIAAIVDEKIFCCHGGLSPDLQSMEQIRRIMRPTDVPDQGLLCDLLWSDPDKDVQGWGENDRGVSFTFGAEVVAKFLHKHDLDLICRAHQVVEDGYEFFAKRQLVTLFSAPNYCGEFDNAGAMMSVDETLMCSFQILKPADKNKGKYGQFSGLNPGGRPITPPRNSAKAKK
GSTO1 counter: blocks human GSTO1 in RBBP9 counter-screen; P78417; recombinant GSTO1, activity-based probe fluorescence polarization; inhibition, % at 5.96 µM; 1.1% of 300,000 active;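 active = inhibition above the campaign mean inhibition plus 3 SD, cut at about 35% in these data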;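 also: 0% = GSTO1-1 with DMSO and 100% = wells lacking GSTO1-1 enzyme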
Target sequence (P78417 whole entry, looked up): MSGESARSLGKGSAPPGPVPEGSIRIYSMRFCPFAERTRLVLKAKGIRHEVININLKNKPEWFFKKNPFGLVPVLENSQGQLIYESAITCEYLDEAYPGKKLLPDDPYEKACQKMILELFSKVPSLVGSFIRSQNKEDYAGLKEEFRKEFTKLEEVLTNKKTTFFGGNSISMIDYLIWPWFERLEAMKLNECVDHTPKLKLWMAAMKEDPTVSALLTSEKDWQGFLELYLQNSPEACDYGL
Apaf1 inhib: human Apaf-1 inhibition. reconstituted apoptosome caspase-3 activity, DEVD-Rh110 fluorescence. O14727. 0.71% of 330,000 active. AID 489030. inhibition, % at 20 µM; active = inhibition of at least 40% at 20 µM;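 also: plate controls were DMSO wells for no effect and DEVD-CHO caspase inhibitor wells for full effect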
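System – cell-free apoptosome with Apaf-1, procaspase-3 and caspase-9 · Buffer or medium – pH 7.5 Hepes buffer with CHAPS, BSA, DTT · Also added – cytochrome c with DEVD-Rh110 · Times – 30 min compound preincubation, 50 min activation, room temperature · Technique – Rh110 fluorescence intensity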
* hit, by the source's call.

O=C(COc1cccc(F)c1)Nc1nc(-c2ccccn2)cs1 was read as TDP2 absorb -1.
For COc1ccc(NC(=O)Nc2c(O)ccc3ccccc23)cc1 the results were PP5 inh 5, TDP2 absorb -1, PP1 inh -5, GSTO1 counter 37* and Apaf1 inhib 32.
`CC(NC(=O)COC(=O)c1ccc([N+](=O)[O-])s1)c1ccccc1` (centres undefined) gave PP5 inh 2, TDP2 absorb -5, PP1 inh -2, GSTO1 counter 44* and Apaf1 inhib 7.
`CCOc1ccc(-n2c(SCc3ccc(C#N)cc3)nnc2-c2ccco2)cc1` gave TDP2 absorb -1.
Screening Cc1ccc(C(=O)NC(=S)NNC(=O)CC#N)cc1 returned PP5 inh 3, TDP2 absorb 8, PP1 inh -1, GSTO1 counter 35* and Apaf1 inhib -1.
`CCN(CC)c1ccc(NC(=O)CSc2nc3ccccc3c(=O)n2-c2ccc(C)cc2)cc1` gave TDP2 absorb -19.
`CCc1ccccc1NC(=O)CCC(=O)OCC(=O)c1ccc(-c2ccccc2)cc1` gave PP5 inh -1, TDP2 absorb -3, PP1 inh 17*, GSTO1 counter -9 and Apaf1 inhib -10.
Screening O=C(/C=C/c1ccccc1O)c1ccc(Cl)cc1 returned PP5 inh 0, TDP2 absorb -17, PP1 inh 17*, GSTO1 counter -15 and Apaf1 inhib 10.
For CN(C)NC(=S)Nc1ccc2nc(-c3ccccn3)c(-c3ccccn3)nc2c1 the results were PP5 inh -2, TDP2 absorb 5, PP1 inh -1, GSTO1 counter 0 and Apaf1 inhib 12.
COc1ccc(CNCC(O)(c2ccc(Cl)cc2)c2ccc(Cl)cc2)cc1OC was read as PP5 inh 2, TDP2 absorb -17, PP1 inh 3, GSTO1 counter -4 and Apaf1 inhib 42*.
`CC(NC(=O)CCl)c1ccc(Cl)c(Cl)c1` (centres undefined) gave PP5 inh 0, TDP2 absorb -3, PP1 inh -1, GSTO1 counter 96* and Apaf1 inhib 3.
Screening CCOC(=O)C(C(C)=O)c1c(Br)c(O)c(O)c2c(C(=O)c3ccc(C)cc3)coc12 (centres undefined) returned PP5 inh 3, TDP2 absorb -3, PP1 inh 11, GSTO1 counter 67* and Apaf1 inhib 7.
`COC(=O)C1=C(C)N(Cc2ccc(F)cc2)C(=S)NC1c1ccc(F)cc1` (centres undefined) gave TDP2 absorb -6.
`C=CCN1C(=O)[C@@H](CC(=O)NCCCOCCCC)[C@]2(C(=O)OC)CCCCC=C12` gave TDP2 absorb 5.
Screening O=C(c1cccs1)N1CCN(c2nc3ccccc3s2)CC1 returned PP5 inh 2, TDP2 absorb 0, PP1 inh -2, GSTO1 counter 0 and Apaf1 inhib -2.
Cc1ccc2nc(-c3ccc(NC(=O)CSc4nccc(=O)[nH]4)cc3)sc2c1 was read as PP5 inh 1, TDP2 absorb -5, PP1 inh 2, GSTO1 counter -13 and Apaf1 inhib -6.
`COc1ccc(Cc2nnc(Nc3ccccc3)s2)cc1Br` gave PP5 inh 3, TDP2 absorb 0, PP1 inh 3, GSTO1 counter 36* and Apaf1 inhib 19.
`Cc1cc(C)cc(NC(=O)OC2CCC23CCCCC3)c1` (centres undefined) gave TDP2 absorb 10.
Screening N#Cc1c(-c2cccs2)cc(-c2ccccn2)nc1N returned PP5 inh 4, TDP2 absorb -2, PP1 inh 16*, GSTO1 counter 1 and Apaf1 inhib 0.
For COc1ccc(C2Nc3cccc4cccc(c34)N2)cc1 the results were PP5 inh 4, TDP2 absorb 1, PP1 inh 0, GSTO1 counter 35* and Apaf1 inhib 3.
Screening CCOC(=O)C(Cc1ccccc1)P(=O)(OCC)OCC (centres undefined) returned TDP2 absorb 2.
Screening COC(=O)c1ccc2c(c1)C(C)(C)C(/C=C/c1ccc(OC)c(OC)c1OC)=[N+]2C returned PP5 inh 1, TDP2 absorb -12, PP1 inh 8, GSTO1 counter -53 and Apaf1 inhib 28.
`CC(C)(C)c1ccc(OCCCN2CCC(C(O)(c3ccccc3)c3ccccc3)CC2)cc1` gave TDP2 absorb 3.
O=C(O)c1cccc(S(=O)(=O)Nc2cccc(S(=O)(=O)N3CCCCCC3)c2)c1 was read as PP5 inh 1, TDP2 absorb 4, PP1 inh -5, GSTO1 counter 8 and Apaf1 inhib 1.
Screening CC(C)n1ncc2c(C(=O)Nc3ccc(S(N)(=O)=O)cc3)cc(C3CC3)nc21 returned PP5 inh 1, TDP2 absorb 6, PP1 inh 4 and Apaf1 inhib 75*.
`CCOc1cc(/C=N/NC(N)=O)ccc1OC(=O)c1ccc(C)cc1` gave PP5 inh 5, PP1 inh 0, GSTO1 counter 5 and Apaf1 inhib 17.
Screening NC(=O)CC(NC(=O)c1ccccc1)c1ccc(N2CCC(Cc3ccccc3)CC2)c([N+](=O)[O-])c1 (centres undefined) returned PP5 inh 5, TDP2 absorb -1, PP1 inh 17*, GSTO1 counter -10 and Apaf1 inhib 19.
O=C(NCc1ccccc1)O[C@H]1CC[C@@]23CCCN2C(=O)CCC[C@H]3C1 was read as TDP2 absorb -2.
`O=C(c1cccs1)N1C[C@@H](n2cc(C3CC3)nn2)[C@H](O)C[C@@H]1c1ccccc1` gave TDP2 absorb -17.
`O=C(CN(c1cccc(Br)c1)S(=O)(=O)c1ccccc1)N/N=C/c1cc([N+](=O)[O-])ccc1O` gave PP5 inh 3, TDP2 absorb -20, PP1 inh 16*, GSTO1 counter 2 and Apaf1 inhib 4.
Screening O=C(CCc1nc2sc3c(c2c(=O)[nH]1)CCCC3)Nc1ccccc1Cl returned PP5 inh -1, TDP2 absorb 5, PP1 inh 16*, GSTO1 counter 0 and Apaf1 inhib 14.
CC(=O)NC1C(=O)N(CCN2CCOCC2)c2ccc(C)cc21 (centres undefined) was read as PP5 inh 7, PP1 inh 57* and GSTO1 counter -9.
COc1cc(C(=S)N2CCN(c3ccccc3Cl)CC2)cc(O)c1O was read as PP5 inh 0, TDP2 absorb -6, PP1 inh -2, GSTO1 counter 37* and Apaf1 inhib 1.

Bioassay records deposited in PubChem by several laboratories.
